Source: ChEMBL document CHEMBL4513216, “Probing the Open Global Health Chemical Diversity Library for Multistage-Active Starting Points for Next-Generation Antimalarials” (ACS Infect Dis, 2020)

Assay: Toxicity liver stage against HepG2, at 10uM
Assay type: cell-based
Design: test concentration 10 uM, cell line HepG2-A16-CD81EGFP
Conditions: human, HepG2-A16-CD81EGFP cells; read-out: INHIBITION
Procedure, shortened: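 Uninfected HepG2-A16-CD81EGFP cells, 3 × 10^3 per well, 1536-well, plated on prespotted compound at 10 μM final, parasite-free screening media added to match infected plates; puromycin 10 μM positive, DMSO 0.5% negative; run in parallel with 48 h PbLuc assay at 37 °C, 5% CO2; viability by CellTiter-Glo luminescence, normalized to controls.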

SMILES	cytotoxicity at 10 µM [%]
CCSc1nnc(N(CCC#N)CCC#N)s1	4.91
CCOc1ccccc1-c1noc(CN(C)Cc2cnn(C)c2)n1	-6.98
CC(C)(C)CN[C@@H]1CO[C@H](CNC(=O)c2ccncc2)[C@H]1O	-2.5
CN1CCN2C(=O)N(c3ccccc3)C[C@H]2C1	3.7
CCCc1cc(=O)[nH]c2nnc(SCC(C)=O)n12	7.29
Cc1ccccc1CSc1nc(=O)n(CCO)c2c1CCC2	20.6
Cc1cc(C(=O)N2CCc3ncnc(-c4cnn(C)c4)c3CC2)no1	8.88
Cc1nccc([C@H]2C[C@@H]3CCN(S(=O)(=O)C4CC4)C[C@H]3O2)n1	-2.3
COCCNC(=O)c1nc2c(s1)CCCN2c1ccc(C)nn1	8.33
COCC1COCCC12CCN(C(=O)COc1ccccc1C)CC2 (stereo not given)	2.08
Cc1nc(N2CCCC2)nc2c1CCN(C(=O)NC(C)C)CC2	2.93
CO[C@@H]1CC[C@H]2[C@H]1OCCN2C(=O)c1ccco1	-148
CCCOc1ccc(C(=O)Oc2cc(=O)n3cccc(C)c3n2)cc1	5.17
Cc1nc2ncc3c(=O)n(C)ccc3n2n1	-15.4
COc1cccc(CNC(=O)c2cccnc2N)c1	20.1
O=C(Cn1cc(-c2ccccc2)ncc1=O)Nc1ccncc1	11
Cc1cccc(CN2C[C@@H]3CN(C(=O)NC(C)C)C[C@@H]3C2=O)c1	-12.9
Cc1cccc2c1cnn2CCCNC(=O)C(C)C	-2.12
O=C(c1cccnc1)N1CCOC(Cc2ccccc2Cl)C1 (stereo not given)	2.12
CCCn1cc(Cl)c(C(=O)N2C[C@@H](O)[C@H](NC(C)=O)C2)n1	-0.255
CCN(CC)c1nc(O)cc(C(C)n2ncc3ccccc3c2=O)n1 (stereo not given)	2.47
Cn1cc(C(=O)N2CCC(c3cc(CCO)n(C)n3)C2)cn1 (stereo not given)	-0.0959
CC(C)c1[nH]c2ncccc2c1CN1CCC(O)CC1	2.57
Cn1ccnc1CN1CCOC(Cc2ccccc2)C1 (stereo not given)	-0.479
Cc1cncc(C2CCCN2CCO)n1 (stereo not given)	-3.14
CCOCC(=O)N1CCC(c2cc3ncccc3c(O)n2)CC1	-30.1
CC1(C2CCN(CC(N)=O)CC2)CN(Cc2ccccc2)C(=O)CO1 (stereo not given)	-19.9
Cc1ccccc1CC(=O)N1CC[C@@](O)(CNS(C)(=O)=O)[C@H](O)C1	-25.6

SMILES	cytotoxicity at 10 µM [%]
COCC(=O)N1CCCC1c1nc(O)cc(C(C)C)n1 (stereo not given)	-15.5
Cc1cc(-c2cnc(N3CCNC(=O)C3)nc2-c2sccc2C)on1	-12
CC(=O)Nc1nc(C2CCN(C(=O)Cc3ccccc3)CC2)cs1	-11.8
Cc1cc(CN2CCOC(C)(C(=O)N3CCOCC3)C2)no1 (stereo not given)	-24.2
COCCC(=O)N1CCC(c2cc(O)n(C)n2)C1 (stereo not given)	-23.1
O=C1NCCN1C1CCN(CC(O)c2ccccc2F)CC1 (stereo not given)	-0.535
CN(C)Cc1ccnc(NS(=O)(=O)CCc2ccccc2)c1	-3.09
O=C(Cc1cccc(O)c1)NCCNc1nccc(C(F)(F)F)n1	7.48
COc1ccccc1CC1CCCN(C(=O)c2nccnc2N)C1 (stereo not given)	5.79
CC(C)OCCC1CCCCN1S(C)(=O)=O (stereo not given)	2.43
CS(=O)(=O)NCCCNC(=O)c1cnc(-c2ccsc2)s1	-13.7
CN(C)c1cccc(C(=O)Nc2cnn(CC(N)=O)c2)c1	3.63
C[C@@H]1CN(Cc2ccc(-c3ccncc3)cc2F)CC(C(N)=O)O1 (stereo not given in full)	2.4
N#CC1(NC(=O)CN2CCc3c(ncn3C3CC3)C2)CCCC1	12.1
CN1CCOC(CNC(=O)C2(c3cccc(Cl)c3)CC2)C1 (stereo not given)	-3.03
COc1ccccc1C(=O)N(Cc1nc(C)cs1)CC1CCCO1 (stereo not given)	0.136
O=C(NCCNc1cnccn1)N1CC=C(c2ccccc2)CC1	6.39
COc1ccccc1C(C)CNC(=O)c1c(C)nn(C)c1OC (stereo not given)	-11.4
Cc1cccc(NC(=O)[C@@H]2CCCN2Cc2ccccc2C#N)n1	-4.11
O=C(NCCNS(=O)(=O)c1ccc(C(F)(F)F)cc1)c1ccoc1	-1.36
NC(=O)COc1ccc(CNCc2ccc(Cl)c(F)c2)cc1	-3.64
Cc1cc(C)n(Cc2cccc(C(=O)NCCSCC(C)(C)O)c2)n1	-6.93
CC1CN(C)c2ccccc2CN1C(=O)c1cnsn1 (stereo not given)	0.736
COc1ccc(C(C)NC(=O)NCCNc2ccccn2)c(OC)c1 (stereo not given)	0.00455
CCOCc1ccccc1NC(=O)NCC(C)(O)c1cccs1 (stereo not given)	-0.966
Cc1cc(C)c(CNC(=O)NCC2Cc3ccccc32)c(=O)[nH]1 (stereo not given)	-3.78
CC(Cn1cccn1)NC(=O)N1CCC(NS(C)(=O)=O)CC1 (stereo not given)	-0.508
